The test system of data set [1] is Leishmania donovani. The data set is described as follows: Antiparasitic activity against Leishmania donovani […]. Type of data set: functional, organism-based. In a few lines:
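Leishmania donovani MHOM-ET-67/L82 tested as axenic amastigotes; IC50 determined.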

The test system of data set [2] is Trypanosoma cruzi. The data set is described as follows: Antiparasitic activity against Trypanosoma cruzi Tulahuen C2C4. The class given is functional, organism-based.
Data set [3] deals with Plasmodium falciparum. The data set can be described thus: Antiparasitic activity against Plasmodium falciparum K1. Type of data set: functional, organism-based.
The nature of data set [4]: Selectivity index, ratio of IC50 for rat L6 cells to IC50 for Plasmodium falciparum K1. Type of data set: toxicity, cell-based. The note with it: rat L6 cells (cytotoxicity) versus Plasmodium falciparum K1, read-out: Ratio IC50.
The subject of data set [5] is L6. The data set can be described thus: Cytotoxicity against rat L6 cells. The class given is cell-based. A digest of the protocol: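 Cytotoxicity was measured on rat skeletal myoblast L6 cells, with the IC50 as read-out.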
The subject of data set [6] is Trypanosoma brucei rhodesiense. The data set can be described thus: Antiparasitic activity against Trypanosoma brucei rhodesiense STIB900. The class given is functional, organism-based.

A value given as a limit tells only on which side of the number the result lay.

As to `Clc1ccc2[nH]c3c[n+](Cc4ccc(C[n+]5ccc6c(c5)[nH]c5ccc(Cl)cc56)cc4)ccc3c2c1`, the IC50 in data set [1] was 19.9 µM; in data set [2], over 51.7 µM; in data set [3], 0.223 µM; in data set [5] it was 17.4 µM; in data set [6], 1 µM. Besides, in data set [4], the selectivity ratio was 78.
Regarding `Clc1ccc2[nH]c3c[n+](C/C=C\C[n+]4ccc5c(c4)[nH]c4ccc(Cl)cc45)ccc3c2c1`, the IC50 in data set [1] is 9.6 µM; in data set [2], over 56.6 µM; in data set [3], 0.113 µM; in data set [5], 61.1 µM; in data set [6], 1.1 µM. Also, the selectivity ratio in data set [4] is 540.
Turning to `Clc1ccc2[nH]c3c[n+](Cc4cccc(C[n+]5ccc6c(c5)[nH]c5ccc(Cl)cc56)c4)ccc3c2c1`, the IC50 in data set [1] stood at 0.2 µM; in data set [2], 5.9 µM; in data set [3] it was 0.121 µM; in data set [5] it was 3.8 µM; in data set [6], 1.2 µM. Also, the selectivity ratio in data set [4] came out at 32.
Consider `Clc1ccc2[nH]c3c[n+](CCCCCC[n+]4ccc5c(c4)[nH]c4ccc(Cl)cc45)ccc3c2c1`, for which the IC50 in data set [1] stood at 6.6 µM; in data set [2], 36.2 µM; in data set [3] it was 0.02 µM; in data set [5], 36.2 µM; in data set [6] it was 1.2 µM. Also, the selectivity ratio in data set [4] is 1810.
`Clc1ccc2[nH]c3c[n+](CCOCC[n+]4ccc5c(c4)[nH]c4ccc(Cl)cc45)ccc3c2c1`: the IC50 in data set [1] stood at 8.6 µM; in data set [2], 51.1 µM; in data set [3], 0.018 µM; in data set [5], 47.9 µM; in data set [6], 1.2 µM. Further, in data set [4], the selectivity ratio amounted to 2620.
With `Clc1ccc2[nH]c3c[n+](CCCCCCCCCCCC[n+]4ccc5c(c4)[nH]c4ccc(Cl)cc45)ccc3c2c1`, the IC50 was 0.6 µM in data set [1]; 10 µM in data set [2]; 0.023 µM in data set [3]; 4.3 µM in data set [5]; 1.2 µM in data set [6]. The selectivity ratio in data set [4] turned out to be 186.
Take `Clc1ccc2[nH]c3c[n+](Cc4ccc(-c5ccc(C[n+]6ccc7c(c6)[nH]c6ccc(Cl)cc67)cc5)cc4)ccc3c2c1`: the IC50 in data set [1] is 68.4 µM; in data set [2], over 45.7 µM; in data set [3], 0.056 µM; in data set [5], 23 µM; in data set [6], 2.5 µM. Besides, the selectivity ratio in data set [4] was found to be 408.
For the compound `Clc1ccc2[nH]c3c[n+](CC#CC[n+]4ccc5c(c4)[nH]c4ccc(Cl)cc45)ccc3c2c1`, the concentration for half-maximal inhibition (IC50) in data set [1] turned out to be 34.7 µM; in data set [2], 10.6 µM; in data set [3] it was 0.738 µM; in data set [5], 28.5 µM; in data set [6] it was 6.4 µM. The selectivity ratio in data set [4] came to 39.
As to `Clc1ccc2[nH]c3c[n+](CCCCCCCCCC[n+]4ccc5c(c4)[nH]c4ccc(Cl)cc45)ccc3c2c1`, the IC50 in data set [1] was found to be 0.9 µM; in data set [2] it was 36.6 µM; in data set [3], 0.014 µM; in data set [5], 8.2 µM; in data set [6], 1.1 µM. In addition, in data set [4], the selectivity ratio turned out to be 575.
Turning to `C[n+]1ccc2c(c1)[nH]c1ccc(Cl)cc12` [NOSTOCARBOLINE], the IC50 in data set [1] is 34.3 µM; in data set [2], over 87.1 µM; in data set [3] it was 0.194 µM; in data set [5] it was 121 µM; in data set [6] it was 70.5 µM. Also, the selectivity ratio in data set [4] is 622.
As to `Clc1ccc2[nH]c3c[n+](CCCCCCCC[n+]4ccc5c(c4)[nH]c4ccc(Cl)cc45)ccc3c2c1`, the IC50 in data set [1] came to 2.3 µM; in data set [2], 31.4 µM; in data set [3] it was 0.018 µM; in data set [5], 7.5 µM; in data set [6] it was 0.9 µM. In addition, the selectivity ratio in data set [4] was 423.
Regarding `O=C(O)c1cn(C2CC2)c2cc(N3CCN(Cc4ccc(C[n+]5ccc6c(c5)[nH]c5ccc(Cl)cc56)cc4)CC3)c(F)cc2c1=O`, the half-inhibitory concentration (IC50) in data set [1] was 61.6 µM; in data set [2], over 44.6 µM; in data set [3], over 7.4 µM; in data set [5], 121 µM; in data set [6], 92.5 µM.

The term IC50 denotes the concentration needed to halve the response being measured.

The values above are taken from ChEMBL document CHEMBL1155825, “Potent and selective antiplasmodial activity of the cyanobacterial alkaloid nostocarboline and its dimers” (Bioorg Med Chem Lett, 2008).
